According to ChEMBL document CHEMBL5214897, “Modular Design of Membrane-Active Antibiotics: From Macromolecular Antimicrobials to Small Scorpionlike Peptidomimetics” (J Med Chem, 2021):
In brackets after ≈: the same amount, converted by molar mass. Activity calls are given as the source filed them. The rule behind the calls is not given here.

Legend:
Enterococcus faecalis = assay: Antibacterial activity against vancomycin-resistant Enterococcus faecalis assessed as bacterial growth inhibition incubated for 16 hrs by microplate reader assay; type: functional
Summary of the method: (§1)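 Strains grown in TSB at 37 °C for 16 h with shaking, subcultured 6 h to mid-log. 10^6 CFU/mL bacteria mixed 1:1 with compound over 0.75 to 25 μg/mL. Incubated at 37 °C for 16 h; MIC read on a microplate reader.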

[1] = Hemolytic activity in human RBC assessed as hemolysis incubated for 1 hr by microplate reader assay; type: toxicity, cell-based, Erythrocyte; conditions: human red blood cells (erythrocytes)
Summary of the method: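 Fresh human erythrocytes washed in 1× PBS (700 g, 10 min), made to 5% suspension, mixed 1:1 with compound (250 to 1.95 µg/mL), 37 °C for 1 h. After centrifugation, supernatant diluted in PBS and A540 read; 2% Triton-100 = 100%, PBS = 0%; HC50 derived from % hemolysis.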

[2] = tested on: Staphylococcus epidermidis; assay: Antibacterial activity against methicillin-resistant Staphylococcus epidermidis assessed as bacterial growth inhibition incubated for 16 hrs by microplate reader assay; type: functional; summary of the method: as §1
Pseudomonas aeruginosa = assay: Antibacterial activity against Pseudomonas aeruginosa assessed as bacterial growth inhibition incubated for 16 hrs by microplate reader assay; type: functional
Summary of the method: (§2)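 Strains E. coli ATCC 25922, K. pneumoniae ATCC 13383, P. aeruginosa ATCC 27853 grown in TSB at 37 °C for 16 h with shaking, subcultured 6 h to mid-log.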

Klebsiella pneumoniae = assay: Antibacterial activity against Klebsiella pneumoniae assessed as bacterial growth inhibition incubated for 16 hrs by microplate reader assay; type: functional; summary of the method: as §2
[3] = Therapeutic index, ratio of HC50 for Hemolytic activity in human RBC to MIC for Antibacterial activity against methicillin-resistant Staphylococcus aureus; type: toxicity
Staphylococcus aureus [4] = assay: Antibacterial activity against methicillin-resistant Staphylococcus aureus assessed as bacterial growth inhibition incubated for 16 hrs by microplate reader assay; type: functional; summary of the method: as §1
Escherichia coli = assay: Antibacterial activity against Escherichia coli assessed as bacterial growth inhibition incubated for 16 hrs by microplate reader assay; type: functional; summary of the method: as §2
Staphylococcus aureus [5] = assay: Antibacterial activity in ICR mouse infected with methicillin-resistant Staphylococcus aureus assessed as reduction in TNF-alpha level at 5 mg/ml,sc measured after 48 hrs by ELISA assay; type: functional, organism-based
Summary of the method: (§3)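 Female ICR mice (16–20 g), anaesthetised and dorsum shaved. Subcutaneous abscess made with 100 μL MRSA at 1×10^8 CFU/mL. After 30 min, 100 μL of compound in sterile PBS (0.5 or 5 mg/mL) injected into the infection site; PBS controls. At 48 h: skin imaged, abscess bacteria plate-counted, H&E histology, IL-6 and TNF-α measured in skin homogenate by ELISA.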

Staphylococcus aureus [6] = assay: Antibacterial activity in ICR mouse infected with methicillin-resistant Staphylococcus aureus assessed as reduction in IL-6 level at 5 mg/ml,sc measured after 48 hrs by ELISA assay; type: functional, organism-based; summary of the method: as §3
Staphylococcus aureus [7] = assay: Antibacterial activity in ICR mouse infected with methicillin-resistant Staphylococcus aureus assessed as reduction in skin inflammatory cells at 5 mg/ml,sc measured after 48 hrs by H and E staining based analysis; type: functional, organism-based; summary of the method: as §3
Staphylococcus aureus [8] = assay: Antibacterial activity in ICR mouse infected with methicillin-resistant Staphylococcus aureus assessed as reduction in colony growth at 5 mg/ml,sc measured after 48 hrs; type: functional; summary of the method: as §3
Staphylococcus aureus [9] = assay: Antibacterial activity in ICR mouse infected with methicillin-resistant Staphylococcus aureus assessed as presence of erythema at 5 mg/ml,sc measured after 48 hrs; type: functional, organism-based; summary of the method: as §3
Staphylococcus aureus [10] = assay: Antibacterial activity in ICR mouse infected with methicillin-resistant Staphylococcus aureus assessed as reduction in microbial burden at 5 mg/ml,sc measured after 48 hrs; type: functional; design: scale not given: the % may be the effect or the level left; summary of the method: as §3
[11] = Toxicity in ICR mouse infected with methicillin-resistant Staphylococcus aureus assessed as histopathological abnormalities in liver at […],sc measured after 48 hrs by H and E staining based assay; type: organism-based; conditions: in vivo
Summary of the method: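 MRSA abscess model in female ICR mice: 100 μL compound in PBS (0.5 or 5 mg/mL) injected subcutaneously at the infection site 30 min after inoculation. Major organs harvested and examined by H&E staining for systemic toxicity.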

SMILES	MIC (Enterococcus faecalis) [µg/mL]	HC50 at 1 h [1] [µg/mL]	MIC [2] [µg/mL]	MIC (Pseudomonas aeruginosa) [µg/mL]	MIC (Klebsiella pneumoniae) [µg/mL]	selectivity ratio [3]	MIC (Staphylococcus aureus [4]) [µg/mL]	MIC (Escherichia coli) [µg/mL]	Activity (Staphylococcus aureus [5])	Activity (Staphylococcus aureus [6])	Activity (Staphylococcus aureus [7])	Activity (Staphylococcus aureus [8]) [log10CFU/ml]	Activity (Staphylococcus aureus [9])	Activity (Staphylococcus aureus [10]) [%]	Activity [11]
CCCCCCCC(=O)NCCNC(=O)c1cc(NC(=O)CN(C[C@@H](N)CCCCN)C(=O)CCCCCCC)cc(NC(=O)CN(C[C@@H](N)CCCCN)C(=O)CCCCCCC)c1	4.5 (≈ 4.92 µM)	> 250	4.5 (≈ 4.92 µM)	4.5 (≈ 4.92 µM)	> 25	> 55.5	4.5 (≈ 4.92 µM)	4.5 (≈ 4.92 µM)							
CCCCCCCCCC(=O)NCCNC(=O)c1cc(NC(=O)CN(C[C@@H](N)CCCCN)C(=O)CC23CC4CC(CC(C4)C2)C3)cc(NC(=O)CN(C[C@@H](N)CCCCN)C(=O)CC23CC4CC(CC(C4)C2)C3)c1	4.5 (≈ 4.31 µM)	> 250	2 (≈ 1.92 µM)	2 (≈ 1.92 µM)	4.5 (≈ 4.31 µM)	> 250	1 (≈ 0.958 µM)	19 (≈ 18.2 µM)							
CCCCCCCCCCNC(=O)c1cc(NC(=O)CN(C[C@@H](N)CCCCN)C(=O)CC23CC4CC(CC(C4)C2)C3)cc(NC(=O)CN(C[C@@H](N)CCCCN)C(=O)CC23CC4CC(CC(C4)C2)C3)c1	2 (≈ 2.03 µM)	125	9 (≈ 9.12 µM)	> 25	> 25	62.5	2 (≈ 2.03 µM)	> 25							
O=C(O)c1cn(C2CC2)c2cc(N3CCNCC3)c(F)cc2c1=O [CIPROFLOXACIN]	0.9 (≈ 2.72 µM)		0.45 (≈ 1.36 µM)	0.45 (≈ 1.36 µM)	0.9 (≈ 2.72 µM)		0.24 (≈ 0.724 µM)		Active	Active	Active	0.7	Active	81.1	Toxic
CCCCCCCCCCCC(=O)NCCNC(=O)c1cc(NC(=O)CNC[C@@H](N)CCCCN)cc(NC(=O)CNC[C@@H](N)CCCCN)c1		> 250					> 25	> 25							
CCCCCCCC(=O)NCCNC(=O)c1cc(NC(=O)CN(C[C@@H](N)CCCCN)C(=O)Cc2cccc3ccccc23)cc(NC(=O)CN(C[C@@H](N)CCCCN)C(=O)Cc2cccc3ccccc23)c1	> 25	> 250	9 (≈ 9.01 µM)	> 25	4.5 (≈ 4.5 µM)	> 27.8	9 (≈ 9.01 µM)	4.5 (≈ 4.5 µM)							
CCCCCCNC(=O)c1cc(NC(=O)CN(C[C@@H](N)CCCCN)C(=O)CC23CC4CC(CC(C4)C2)C3)cc(NC(=O)CN(C[C@@H](N)CCCCN)C(=O)CC23CC4CC(CC(C4)C2)C3)c1	2 (≈ 2.15 µM)	125	2 (≈ 2.15 µM)	4.5 (≈ 4.84 µM)	9 (≈ 9.67 µM)	62.5	2 (≈ 2.15 µM)	9 (≈ 9.67 µM)							
CCCCCCCCCCCC(=O)NCCNC(=O)c1cc(NC(=O)CN(C[C@@H](N)CCCCN)C(=O)CC23CC4CC(CC(C4)C2)C3)cc(NC(=O)CN(C[C@@H](N)CCCCN)C(=O)CC23CC4CC(CC(C4)C2)C3)c1	4.5 (≈ 4.2 µM)	250	4.5 (≈ 4.2 µM)	> 25	> 25	55.5	4.5 (≈ 4.2 µM)	> 25							
CCCCCCCCNC(=O)c1cc(NC(=O)CN(C[C@@H](N)CCCCN)C(=O)CC23CC4CC(CC(C4)C2)C3)cc(NC(=O)CN(C[C@@H](N)CCCCN)C(=O)CC23CC4CC(CC(C4)C2)C3)c1	4.5 (≈ 4.7 µM)	125	4.5 (≈ 4.7 µM)	19 (≈ 19.8 µM)	9 (≈ 9.39 µM)	62.5	2 (≈ 2.09 µM)	9 (≈ 9.39 µM)							
CCCCCCCC(=O)NCCNC(=O)c1cc(NC(=O)CN(C[C@@H](N)CCCCN)C(=O)c2cccc(Cl)c2)cc(NC(=O)CN(C[C@@H](N)CCCCN)C(=O)c2cccc(Cl)c2)c1		> 250					> 25	> 25							
CCCCCCCC(=O)NCCNC(=O)c1cc(NC(=O)CN(C[C@@H](N)CCCCN)C(=O)c2ccc(Cl)cc2)cc(NC(=O)CN(C[C@@H](N)CCCCN)C(=O)c2ccc(Cl)cc2)c1		> 250					> 25	> 25							
CCCCCCCC(=O)NCCNC(=O)c1cc(NC(=O)CN(C[C@@H](N)CCCCN)C(=O)c2ccc(-c3ccccc3)cc2)cc(NC(=O)CN(C[C@@H](N)CCCCN)C(=O)c2ccc(-c3ccccc3)cc2)c1	4.5 (≈ 4.4 µM)	> 250	4.5 (≈ 4.4 µM)	4.5 (≈ 4.4 µM)	> 25	> 55.5	4.5 (≈ 4.4 µM)	9 (≈ 8.79 µM)							
CCCCCCCC(=O)NCCNC(=O)c1cc(NC(=O)CN(C[C@@H](N)CCCCN)C(=O)CC23CC4CC(CC(C4)C2)C3)cc(NC(=O)CN(C[C@@H](N)CCCCN)C(=O)CC23CC4CC(CC(C4)C2)C3)c1	4.5 (≈ 4.43 µM)	> 250	2 (≈ 1.97 µM)	4.5 (≈ 4.43 µM)	4.5 (≈ 4.43 µM)	> 125	2 (≈ 1.97 µM)	4.5 (≈ 4.43 µM)							
CCCCCCCCCCCC(=O)NCCNC(=O)c1cc(NC(=O)CN(C[C@@H](N)CCCCN)C(=O)CCCCCCC)cc(NC(=O)CN(C[C@@H](N)CCCCN)C(=O)CCCCCCC)c1	> 25	> 250	9 (≈ 9.26 µM)	> 25	> 25	> 55.5	4.5 (≈ 4.63 µM)	> 25							
CCCCCCCC(=O)NCCNC(=O)c1cc(NC(=O)CN(C[C@@H](N)CCCCN)C(=O)CCCCC)cc(NC(=O)CN(C[C@@H](N)CCCCN)C(=O)CCCCC)c1		> 250					> 25	> 25							
